Assay outcomes deposited in PubChem BioAssay by several laboratories.
Shown are actives, neighbours in structure and some others; about 1.5% of the full set was active somewhere.
CSN deneddyl inh: inhibitors of human CSN-mediated cullin deneddylation. Purified CSN, SCF-Nedd8-OG deneddylation, fluorescence polarization. actives 0.38% (n = 360,000). Q92905. inhibition, % at 12.5 µM. AID 651999;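 active = pattern-corrected inhibition above about 35%, with an unprinted fluorescence ratio check between 0.5 and 1.5, limit read from the data, passing the limit was not always enough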;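 note: 0% = enzyme with substrate and 100% = substrate without enzyme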
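assay system = purified human Csn5 enzyme expressed in HEK293T cells | amount = 0.24 nM enzyme | buffer or medium = Tris/NaCl/DTT buffer, pH 7.5 | reagent = 10 nM SCFSkp2-Nedd8OG | compound = one concentration, 12.5 µM, 0.25% DMSO | times = 90 min reaction at room temperature | signal = FP | read-out basis = % inhibition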
Rpn11 inh: inhibitors of human proteasome Rpn11. O00487. human 26S proteasome, Ub4-pepOG fluorescence polarization; 20S core pre-blocked with epoxomicin. calls only at 20 µM. actives 0.59% (n = 360,000);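 active = inhibition at 20 µM, scaled to each plate's controls, above about 33%, limit read from the data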
HNF4A DNA FP: change in binding of human HNF4 alpha to DNA; actives 0.3% (n = 360,000); HNF4a-FITC DNA binding, fluorescence polarization, 1 h; AID 1224865; activity change, % at 10 µM; in the data active = activity change above about 30%, passing the limit was not always enough
Target sequence (P41235 whole entry, looked up): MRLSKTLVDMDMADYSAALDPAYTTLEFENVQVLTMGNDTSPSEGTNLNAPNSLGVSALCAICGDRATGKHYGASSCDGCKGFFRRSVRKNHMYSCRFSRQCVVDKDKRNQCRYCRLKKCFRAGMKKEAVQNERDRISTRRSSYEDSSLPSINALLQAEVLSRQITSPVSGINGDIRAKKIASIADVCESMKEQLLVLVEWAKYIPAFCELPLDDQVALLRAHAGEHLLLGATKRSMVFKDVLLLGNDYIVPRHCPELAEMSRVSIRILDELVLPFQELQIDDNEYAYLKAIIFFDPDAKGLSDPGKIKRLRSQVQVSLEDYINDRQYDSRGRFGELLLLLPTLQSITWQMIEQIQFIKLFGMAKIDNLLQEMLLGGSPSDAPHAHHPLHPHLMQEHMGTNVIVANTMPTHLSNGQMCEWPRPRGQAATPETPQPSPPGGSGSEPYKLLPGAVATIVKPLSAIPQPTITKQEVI
TPT1 inhibitor: blocks Candida albicans tRNA 2'-phosphotransferase. recombinant caTPT1, FP RNA substrate dephosphorylation. inhibition, % at 5 µM. actives 0.81% (n = 300,000);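 active = inhibition above the mean of all tested compounds plus 3 SD, set per screening campaign, cut at about 24% in these data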;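 note: plate controls were DMSO alone for no effect and ferristatin control at 100 nM for full effect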
Rpn11 inh conf: Rpn11 inhibition confirmation, single concentration; shares compounds with Rpn11 inh; purified human 26S proteasome, Ub4-pepOG fluorescence polarization; proteasome pretreated with epoxomicin; inhibition, % at 20 µM; actives 29% (n = 1,900); AID 602318
MMP-2 counter-1: counter-screen for RPN11 inhibitors: inhibition of human MMP-2. AID 602330. actives 4% (n = 1,900). inhibition, % at 20 µM. shares compounds with Rpn11 inh. recombinant MMP-2, FRET peptide cleavage fluorescence;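 note: human MMP-2 activated beforehand with APMA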
Thrombin FP: counter-screen for RPN11 inhibitors: inhibition of bovine thrombin. shares compounds with Rpn11 inh. bovine thrombin cleavage of Ub4-pepOG, fluorescence polarization. inhibition, % at 20 µM. actives 13% (n = 1,900). AID 602333;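 active = mean inhibition at least 40% at 20 µM, or signal 3 deviations below plate average, so some actives read negative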;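 note: plate controls were thrombin with DMSO for no effect and buffer wells lacking thrombin for full effect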
CSN deneddyl val: validation of inhibitors of human CSN-mediated cullin deneddylation | shares compounds with CSN deneddyl inh | Csn5 deneddylation of SCF-Nedd8OG, fluorescence polarization, 90 min | inhibition, % at 16.6 µM | actives 62% (n = 540) | AID 720654; in the data active = inhibition above about 50%;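 note: 0% = DMSO with enzyme and 100% = no enzyme wells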
MMP-2 counter-2: MMP-2 (human) inhibition, counter-screen for CSN hits | shares compounds with CSN deneddyl inh | recombinant MMP-2, FRET substrate fluorescence, 60 min | inhibition, % at 16.6 µM | actives 33% (n = 540);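 active = corrected plate-normalized z-score of 5 or more, or -5 or less, or inhibition of 15% or more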;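 note: plate controls were DMSO wells with enzyme for no effect and buffer wells lacking MMP-2 for full effect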
Thrombin counter: counter-screen for CSN deneddylation inhibitors: bovine thrombin inhibition. shares compounds with CSN deneddyl inh. bovine thrombin cleavage of Ub4-pepOG, fluorescence polarization. inhibition, % at 16.6 µM. actives 49% (n = 540);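 active = inhibition at or above a set limit, with a fluorescence interference ratio between 0.5 and a set maximum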
An asterisk follows results filed as active; i = inactive; . = no result given; + = active, no number. Cut-off read from the data, not from the text of the source, unless noted: active = inhibition above about 40%; inactive = the rest.

SMILES	CSN deneddyl inh	Rpn11 inh	HNF4A DNA FP	TPT1 inhibitor	Rpn11 inh conf	MMP-2 counter-1	Thrombin FP	others
O=C1NC(=S)N(c2ccccc2)C(=O)/C1=C/c1ccco1	53*	+	-43	12	90*	61*	24	MMP-2 counter-2=46*;Thrombin counter=39
CN1CCN(c2nc3ccccc3o2)CC1	4	i	-2	-1	.	.	.
CCC1(C)OC(c2ccccc2)=C/C(=C/C=C2C(=O)NC(=O)NC2=O)O1 (stereo not given)	78*	.	180	.	.	.	.	CSN deneddyl val=139*;MMP-2 counter-2=-16;Thrombin counter=51*
Clc1ccc(COC(Cn2ccnc2)c2ccc(Cl)cc2Cl)c(Cl)c1 (stereo not given)	-4	i	-3	2	.	.	.
O=C1NC(=O)N(c2ccc(Cl)cc2)C(=O)/C1=C/c1coc2ccc(O)cc2c1=O	14	+	1	11	-19	6	-11
CCCCCSc1cc(OC)c(CCNC)cc1OC	-4	+	-7	-2	13	-21	2
CN1C(=O)C(=Cc2ccc(SC3CCCCC3)o2)C(=O)N(C)C1=O	7	i	-3	8	.	.	.
CCOc1cccc(N2C(=O)/C(=C/c3ccco3)C(=O)NC2=S)c1	39*	.	-45	20	.	.	.	MMP-2 counter-2=34*;Thrombin counter=10
CCN(CC)P(=O)(NC(=O)c1cccn1C)N(CC)CC	-7	i	0	8	.	.	.
Cc1ccc(Cn2cc(C=O)c(-c3ccc(C)cc3)n2)cc1	-5	+	2	0	3	3	-16
Cc1ccc(N2C(=O)/C(=C/N3CCN(C(=O)c4ccco4)CC3)C(=O)NC2=S)cc1C	15	+	2	17	10	7	-1
CC(C)c1ccc(-n2c(O)c(C=NCCN3CCNCC3)c(=O)[nH]c2=S)cc1	3	i	2	0	.	.	.
CCOP(=O)(OCC)/C(C#N)=C/c1ccoc1	7	+	10	.	0	-60	-9
CCCOP(=O)(OCCC)C(NC(=O)c1cc(OC)c(OC)c(OC)c1)c1ccccc1 (stereo not given)	-7	+	129*	-2	2	-26	-2
O=C(COc1ccccc1)N1CCN(CC2CC=CCC2)CC1 (stereo not given)	-1	i	0	-2	.	.	.
O=Cc1c(C(=O)O)n(Cc2ccccc2Cl)c2ccccc12	2	i	2	5	.	.	.
Cc1ccc(/C=C2\C(=O)NC(=S)N(c3ccc(F)cc3)C2=O)o1	26	+	25	.	44*	55*	57*
COc1ccc(C)cc1NC1=NC(C)(C)CS1	2	i	-2	-1	.	.	.
Cc1cccn2c(=O)c3cc(C(=O)N4CCC5(CC4)OCCO5)n(C)c3nc12	-6	+	-1	-4	-7	-3	-8
CCOCCCn1c(N)c(C(=O)Nc2sc3c(c2C(=O)OC)CCCC3)c2nc3ccccc3nc21	52*	i	14	4	.	.	.	CSN deneddyl val=93*;MMP-2 counter-2=0;Thrombin counter=1
COCC(=O)N1Cc2ccccc2-n2nncc2C1	3	i	4	.	.	.	.
COc1ccccc1N1C(=O)NC(=O)/C(=C/c2ccc([N+](=O)[O-])s2)C1=O	.	.	.	13	.	.	.
CCCCCCCSc1cc(OC)c(CCNC)cc1OC	-5	i	4	1	.	.	.
O=c1c2ccccc2nc(/C=C/c2ccc(O)cc2)n1-c1ccc(O)cc1	-2	i	8	10	.	.	.
Cc1cc(C=C2C(=O)N(C)C(=S)N(C)C2=O)c(C)n1-c1ccncc1	10	+	-6	19	7	-10	11
SMILES	CSN deneddyl inh	Rpn11 inh	HNF4A DNA FP	TPT1 inhibitor	Rpn11 inh conf	MMP-2 counter-1	Thrombin FP	others
CCCC[N+]1(C)[C@@H]2CC(OC(=O)[C@H](CO)c3ccccc3)C[C@H]1[C@@H]1O[C@@H]12 (stereo not given in full)	-2	i	0	-5	.	.	.
O=C1NC(=O)N(Cc2ccc(F)cc2)C(=O)/C1=C\c1ccc([N+](=O)[O-])s1	35*	i	-9	23	.	.	.	CSN deneddyl val=34;MMP-2 counter-2=15*;Thrombin counter=0
O=S(=O)(c1ccccc1)C1CN1c1c(F)c(F)c(F)c(F)c1F (stereo not given)	-5	.	-4	.	.	.	.
C[C@@H]1CN([C@H](C)CO)C(=O)CCCn2nncc2CO[C@@H]1CN(C)C(=O)Oc1ccc2ccccc2c1	0	i	8	.	.	.	.
CN1C(=O)/C(=C\N2CCc3ccccc32)C(=O)NC1=S	-3	i	1	9	.	.	.
CNC(C(=O)c1ccccc1)C(OC)c1cccc([N+](=O)[O-])c1 (stereo not given)	4	i	4	-2	.	.	.
CC12CCC3C(CC=C4CC(O)CCC43C)C1CC(=CN1CCOCC1)C2=O (stereo not given)	1	i	2	.	.	.	.
O=C1NC(=O)N(c2cccc(Cl)c2)C(=O)/C1=C\c1ccc(Sc2nc3ccccc3[nH]2)o1	38*	+	16	-30	.	.	.	CSN deneddyl val=8;MMP-2 counter-2=-7;Thrombin counter=25*
C=Cc1ccc(Cn2c(C(=O)O)c(C=O)c3ccccc32)cc1	14	+	3	8	155*	-2	60*
Cc1cccc(CN2CCN(CC(=O)N3CCC4(CC3)OCCO4)C2=O)c1	-1	+	5	-8	-18	-3	-14
ClC1=CCC2CN(CCN3CCCCC3)CC2C1 (stereo not given)	3	i	-2	-6	.	.	.
CCOC(=O)c1c(-n2c(C)cc(C=C3C(=O)NC(=S)NC3=O)c2C)sc2c1CCCC2	49*	+	-6	20	35	23	17	CSN deneddyl val=83*;MMP-2 counter-2=31*;Thrombin counter=12
CCC1(Cc2ccccc2)C(=O)NC(=S)N(C)C1=O (stereo not given)	-1	i	0	.	.	.	.
Cc1ccccc1NC(=NCCCN1CC1)Nc1ccccc1C	117*	+	174	.	99*	-128	52*	CSN deneddyl val=-59;MMP-2 counter-2=26*;Thrombin counter=29*
Cc1ccccc1NC(=O)c1cc(-c2ccccc2)n(CCCN2CCOCC2)c1C	3	i	2	-3	.	.	.
COc1ccc(-n2c(/C=C/c3ccc(O)cc3)nc3ccccc3c2=O)cc1	6	+	6	8	15	47*	4
O=C(CN1CCN(Cc2cccc(Cl)c2)C1=O)N1CCC2(CC1)OCCO2	-2	i	0	-3	.	.	.
CCOC(=O)c1c(C)n(Cc2ccccc2)c2ccc(OCC(O)CNC(C)(C)C)cc12 (stereo not given)	2	i	3	-2	.	.	.
CCn1nc(/C=C/c2ccccc2)nc2c(=O)n(C)c(=O)nc1-2	59*	i	107*	.	.	.	.	CSN deneddyl val=9;MMP-2 counter-2=3;Thrombin counter=-30
CC(C)OCCCNC(=O)c1c(N)n(CC2CCCO2)c2nc3ccccc3nc12 (stereo not given)	36*	+	6	3	7	-13	4
C[CH2][Hg][S]c1ccccc1C(=O)O	-3	i	4	-4	.	.	.
